Data set [1] is described as follows: Partition coefficient (logP). It is filed as physicochemical. To be noted: octanol/water. In a few lines:
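Each ⁶⁴Cu complex was partitioned between octanol and water, shaken 1 h at room temperature, and 100 μL from each phase was counted. Log P is the log of the octanol/water count ratio, averaged over five samples.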

The species named for data set [2] is Rattus norvegicus. Description: Distribution in rat kidney 24 hr postinjection. Type of data set: ADME, organism-based. The following applies: in vivo. In a few lines: (§1)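 ⁶⁴Cu-labeled complexes, at NCA and CA levels, were diluted in saline and injected into mature female Sprague–Dawley rats (180–200 g; n = 4). Each rat received up to 0.2 mL carrying 22 μCi. Rats were sacrificed at set times after injection, including 24 h. Organs were excised, weighed and counted against a weighed, counted standard. Values are %ID/g and %ID/organ ± sd.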

The species named for data set [3] is Rattus norvegicus. Description: Distribution in rat liver after 24 hr postinjection. It is filed as ADME, organism-based. To be noted: in vivo. In a few lines:
as §1

The species named for data set [4] is Rattus norvegicus. In words: Distribution in rat blood after 24 hr postinjection. Type of data set: ADME, organism-based. The following applies: in vivo. The procedure, abridged:
as §1

As a reminder, the logP is the decadic logarithm of the partition coefficient of the neutral form, usually between octanol and water. A lower logP goes with lower lipophilicity.

With `C1CNCCN2CCCNCCN(C1)CC2`, the logP in data set [1] is -2.11.

With `CCN(CC)C(=O)CN1CCCN2CCN(CCCN(CC(=O)N(CC)CC)CC2)CC1`, the logP in data set [1] is -1.95.

Consider “Cu-1,4,8,11tetraaza-Cyclotetradecane-2,10-dione”, for which the values for the Biodistribution in data set [2], in data set [3] and in data set [4] were 0.097, 0.7 and 0.23, respectively.

In data set [1], `NC(=O)CCN1CCCN2CCN(CCC(N)=O)CCCN(CC1)CC2` had a lipophilicity (logP) of -2.3.

In the case of “Cu-(4,8,11-Tris-carboxymethyl-1,4,8,11tetraaza-cyclotetradec-1-yl)-acetic acid”, the Biodistribution in data set [2] is 0.21; in data set [3] it was 0.49; in data set [4] it was 0.21.
